This is a sample that favours compounds with a hit; in the whole collection about 1.7% have one here.
IDE act – human IDE activators in live cells, primary screen, fluorescence polarization, HEK cells, FAbeta-B substrate | FAbeta-B cleavage; 0% vehicle, 100% cell-free pure enzyme wells | activation, % at 5.96 µM | 340,000 tested, 0.073% active | AID 493087, 2011;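 active = activation above the mean of all tested compounds plus 3 SD, set per screening campaign, cut at about 17% in these data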
Target sequence (P14735 whole entry, looked up): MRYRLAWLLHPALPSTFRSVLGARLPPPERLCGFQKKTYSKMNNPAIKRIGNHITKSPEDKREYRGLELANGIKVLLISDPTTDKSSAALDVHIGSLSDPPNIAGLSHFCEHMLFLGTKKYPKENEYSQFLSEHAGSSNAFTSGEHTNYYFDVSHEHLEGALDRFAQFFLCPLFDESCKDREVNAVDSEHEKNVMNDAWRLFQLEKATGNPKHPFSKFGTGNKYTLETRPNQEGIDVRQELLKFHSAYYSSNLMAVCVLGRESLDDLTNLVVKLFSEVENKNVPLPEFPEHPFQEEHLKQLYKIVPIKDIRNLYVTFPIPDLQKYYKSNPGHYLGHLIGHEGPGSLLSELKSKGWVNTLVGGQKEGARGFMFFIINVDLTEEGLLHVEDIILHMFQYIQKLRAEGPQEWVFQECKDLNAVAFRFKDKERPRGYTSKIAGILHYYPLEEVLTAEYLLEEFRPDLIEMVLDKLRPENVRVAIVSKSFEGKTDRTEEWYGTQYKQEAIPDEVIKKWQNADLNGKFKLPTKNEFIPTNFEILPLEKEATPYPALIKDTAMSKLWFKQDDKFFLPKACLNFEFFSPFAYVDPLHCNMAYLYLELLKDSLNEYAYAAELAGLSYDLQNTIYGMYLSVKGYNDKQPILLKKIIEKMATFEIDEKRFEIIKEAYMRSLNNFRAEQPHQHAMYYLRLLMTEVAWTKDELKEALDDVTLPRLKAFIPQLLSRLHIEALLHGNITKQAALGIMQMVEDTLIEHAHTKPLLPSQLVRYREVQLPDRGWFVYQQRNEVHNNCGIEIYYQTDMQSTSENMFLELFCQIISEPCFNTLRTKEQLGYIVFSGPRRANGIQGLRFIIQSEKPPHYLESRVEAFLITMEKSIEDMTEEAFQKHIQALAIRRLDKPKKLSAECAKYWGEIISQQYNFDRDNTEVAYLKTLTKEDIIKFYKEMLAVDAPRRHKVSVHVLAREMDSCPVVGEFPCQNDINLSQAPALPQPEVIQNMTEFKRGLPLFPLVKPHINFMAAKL
IDE inh – human IDE inhibitors in live cells, primary screen, fluorescence polarization, HEK cells, FAbetaB substrate. Insulin-degrading enzyme (Homo sapiens), P14735. FAbetaB cleavage. inhibition, % at 5.59 µM. 320,000 tested, 0.41% active. AID 434962, 2010;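 active = percent inhibition above the average of all tested compounds plus 3 SD, set per screening campaign, cut at about 16% in these data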;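 also: IDE supplied by intact live HEK cells; FP after avidin binding of uncleaved biotin substrate so inhibition keeps polarization high; 0% = DMSO wells and 100% = 60 µM reference IDE inhibitor Ii1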
Rpn11 block – Rpn11 (PSMD14) deubiquitinase inhibitors, primary screen, biochemical, fluorescence polarization, uHTS; 360,000 tested, 0.59% active; calls only at 20 µM; 26S proteasome non-ATPase regulatory subunit 14 (Homo sapiens), O00487; human 26S proteasome, Ub4-pepOG fluorescence polarization; 20S core pre-blocked with epoxomicin;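 active = inhibition at 20 µM, scaled to each plate's controls, above about 33%, limit read from the data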
TPT1 inhibitor – Candida albicans TPT1 enzyme inhibitors, primary screen, biochemical, fluorescence polarization. recombinant caTPT1, FP RNA substrate dephosphorylation. AID 1962, 2009. inhibition, % at 5 µM. 300,000 tested, 0.81% active. tRNA 2'-phosphotransferase TPT1 (Candida albicans SC5314);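 active = inhibition above the mean of all tested compounds plus 3 SD, set per screening campaign, cut at about 24% in these data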;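 also: plate controls were DMSO alone for no effect and ferristatin control at 100 nM for full effect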
HNF4A DNA FP – change in binding of human HNF4A to DNA, primary screen, biochemical, fluorescence polarization, FITC-DNA; 360,000 tested, 0.3% active; 1 h; Hepatocyte nuclear factor 4-alpha (Homo sapiens), P41235; activity change, % at 10 µM; AID 1224865, 2016; in the data active = activity change above about 30%, passing the limit was not always enough
CSN deneddyl inh – inhibitors of CSN-mediated cullin deneddylation, primary screen, biochemical, fluorescence polarization, uHTS; Purified CSN, SCF-Nedd8-OG deneddylation; inhibition, % at 12.5 µM; 360,000 tested, 0.38% active; AID 651999, 2013;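 active = pattern-corrected inhibition above about 35%, with an unprinted fluorescence ratio check between 0.5 and 1.5, limit read from the data, passing the limit was not always enough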;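 also: 0% = enzyme with substrate and 100% = substrate without enzyme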
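Detection – fluorescence polarization · System – HEK293T-derived human Csn5 enzyme · Controls – substrate-only high control, full reaction low control · Timing – 90 min, room temperature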
IDE cell inh cf – human IDE inhibitors in live cells, confirmation, fluorescence polarization, HEK cells, FAbetaB substrate; shares compounds with IDE inh; FAbetaB cleavage; inhibition, % at 5.59 µM; 1,200 tested, 51% active; AID 435028, 2010;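 active = mean inhibition across triplicate wells above the cutoff set by the earlier primary insulin-degrading enzyme screen, cut at about 16% in these data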;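 also: 0% = DMSO wells and 100% = 60 µM reference IDE inhibitor Ii1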
HEK293 tox – cytotoxicity in HEK cells, cytotoxicity control for IDE inhibitor project, cell-based, luminescence. AID 449730, 2010. shares compounds with IDE inh. 1,200 tested, 28% active. inhibition, % at 5.59 µM. HEK293 cytotoxicity, ATP luminescence; in the data active = inhibition above about 22%;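 also: 0% = vehicle wells and 100% = reference cytotoxic drug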
FP fluor counter – fluorescent or optically active artefacts, dose response, artefact control for IDE inhibitor project, biochemical, fluorescence polarization | AID 588718, 2011 | FP counterscreen for fluorescent artifacts, IDE probe project | 30 tested, under 10 active | shares compounds with IDE inh | IC50, µM; call rule not given here
Active calls of the source: *.

Screening O=C(CCC1N=C2c3ccccc3N=C(SCc3ccccc3Cl)N2C1=O)NCc1ccco1 (configuration not stated) returned IDE act 0, IDE inh 21*, Rpn11 block inactive, TPT1 inhibitor -1, HNF4A DNA FP 0, CSN deneddyl inh 3, IDE cell inh cf 2 and HEK293 tox 19.
N#Cc1ccc(NC(=O)CSc2nc3[nH]c(=O)cc(O)c3s2)cc1 was read as IDE act 4, IDE inh 6, Rpn11 block inactive, HNF4A DNA FP 0 and CSN deneddyl inh 1.
Screening CN(C)c1ccc(C=C2C(=O)OC(C)(C(C)(C)C)OC2=O)cc1 (configuration not stated) returned IDE act 4, IDE inh 4, Rpn11 block inactive, TPT1 inhibitor 15, HNF4A DNA FP -3 and CSN deneddyl inh 2.
`CCOC(=O)c1c(C)n(-c2ccc(C)cc2)c2ccc(OCC(O)CNCCCO)cc12` (configuration not stated) gave IDE act -15, IDE inh 17*, Rpn11 block inactive, TPT1 inhibitor -1, HNF4A DNA FP 1, CSN deneddyl inh -1, IDE cell inh cf 10 and HEK293 tox 16.
Screening O=C(Nc1cccc(C(F)(F)F)c1)c1csc(-c2ccccc2)n1 returned FP fluor counter >55.
For CCOc1cc2c(cc1OCC)C(c1ccc(OC)cc1)N(c1ccccc1)C(=O)C2 (configuration not stated) the results were IDE act 6, IDE inh -2, Rpn11 block inactive, TPT1 inhibitor 3, HNF4A DNA FP 5 and CSN deneddyl inh -1.
Screening O=C(N/N=C/c1ccc(O)c(Br)c1)c1cc2c(ccc3ccccc32)o1 returned IDE act 3, Rpn11 block inactive, HNF4A DNA FP 5 and CSN deneddyl inh 5.
For Cc1ccc(C(=O)N(CC(C)C)c2c(N)n(Cc3ccccc3)c(=O)[nH]c2=O)o1 the results were IDE act 7, IDE inh 0, Rpn11 block inactive, TPT1 inhibitor 1, HNF4A DNA FP -1 and CSN deneddyl inh 0.
Screening CN(Cc1ccccc1)C(=O)COC(=O)c1cc(S(=O)(=O)N(C)C)ccc1N1CCCC1 returned IDE act 3, IDE inh 9, Rpn11 block inactive, TPT1 inhibitor -3, HNF4A DNA FP 0 and CSN deneddyl inh 8.
Cn1c(/C=C/c2cccc(Br)c2)nc2ccccc2c1=O was read as IDE act -10, IDE inh 19*, Rpn11 block inactive, TPT1 inhibitor 0, HNF4A DNA FP -2, CSN deneddyl inh -5, IDE cell inh cf 6 and HEK293 tox 19.
Screening COc1cc(C2C(C(C)=O)=C(O)C(=O)N2c2ccc(Br)cn2)ccc1O (configuration not stated) returned IDE act 3, IDE inh -2, Rpn11 block inactive, TPT1 inhibitor 0, HNF4A DNA FP 1 and CSN deneddyl inh -1.
Screening CCCCN1C(=O)/C(=C/C=C2\SCCN2C)SC1=S returned IDE act -88, HNF4A DNA FP 203 and CSN deneddyl inh 71.
O=C1c2ccccc2-c2onc3ccc(NCc4ccco4)c1c23 was read as IDE act -4, IDE inh 20*, Rpn11 block inactive, TPT1 inhibitor -71, HNF4A DNA FP -43, CSN deneddyl inh -82, IDE cell inh cf 91* and HEK293 tox 27*.
Screening Cn1c(SCc2nc(-c3ccc(Cl)cc3)no2)nnc1-c1cccs1 returned IDE act -13, IDE inh 16*, Rpn11 block inactive, TPT1 inhibitor -2, HNF4A DNA FP -5, CSN deneddyl inh -2, IDE cell inh cf 8 and HEK293 tox 9.
For Cc1ccc(C)c(OCC(=O)O/N=C(\N)c2cccnc2)c1 the results were IDE act -6, IDE inh 4, Rpn11 block inactive, TPT1 inhibitor 1, HNF4A DNA FP -1 and CSN deneddyl inh -1.
Screening COc1ccc(C(=O)C=Cc2ccc3c(c2)OCO3)cc1OC returned Rpn11 block inactive, HNF4A DNA FP 0 and CSN deneddyl inh 4.
For CC(=O)C1=C(C)NC(SCSc2ccccc2)=C(C#N)C1c1cccnc1 (configuration not stated) the results were IDE inh 21*, TPT1 inhibitor 5, IDE cell inh cf 13 and HEK293 tox 13.
For CSc1nsc(SCC(=O)Nc2ccccc2C(=O)O)n1 the results were IDE act -10, IDE inh 17*, Rpn11 block inactive, TPT1 inhibitor -3, HNF4A DNA FP 3, CSN deneddyl inh 1, IDE cell inh cf 15 and HEK293 tox 12.
`O=C(N/N=C/c1cccnc1)c1cccc(NC(=O)c2cccc(Br)c2)c1` gave IDE act -14, IDE inh 25*, Rpn11 block inactive, TPT1 inhibitor -3, HNF4A DNA FP 4, CSN deneddyl inh -1, IDE cell inh cf 17* and HEK293 tox 8.
Screening CC[C@H](C)[C@H]1CNC(=O)C(=O)N1CC1CCN(CCCc2ccc(OC)c(OC)c2)CC1 returned IDE act 1, Rpn11 block inactive, HNF4A DNA FP -5 and CSN deneddyl inh 1.
For Cc1ccc(-c2nc(C(=O)Nc3cccc(C(F)(F)F)c3)cs2)cc1 the results were FP fluor counter >55.
For CCOC(=O)c1cccnc1SC(CC)C(=O)NCc1ccco1 (configuration not stated) the results were IDE act 5, IDE inh -2, Rpn11 block inactive, TPT1 inhibitor -2, HNF4A DNA FP -1 and CSN deneddyl inh 1.
